High-throughput results as filed in PubChem.
Sampled rows, rich in hits. Any-hit rate of the full collection: about 3.7%.
KCC2 mod – modulates chloride dependent transport by human KCC2; 190,000 tested, 2.2% active; B-score of Tl+ flux slope (higher = more flux/activation; lower = inhibition) at 10 µM; KCC2 cells, thallium flux FluoZin-2 fluorescence; AID 1456; Q9H2X9;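 active = thallium flux slope and its plate-corrected score both differing from the plate sample mean at a set confidence after two filtering rounds, in either direction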;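 note: slope of fluorescence scaled to starting intensity during 10 to 20 s after thallium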
NPY-Y1 antag – NPY-Y1 (human) receptor antagonism. P25929. HEK293-CNG Y1 cells, membrane potential fluorescence; NPY at EC95, then isoproterenol. inhibition, % at 3.6 µM. 200,000 tested, 1% active. AID 1040;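 active = inhibition above the campaign mean inhibition of all tested compounds plus 3 SD, cut at about 20% in these data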
Target sequence (P25929 whole entry, looked up): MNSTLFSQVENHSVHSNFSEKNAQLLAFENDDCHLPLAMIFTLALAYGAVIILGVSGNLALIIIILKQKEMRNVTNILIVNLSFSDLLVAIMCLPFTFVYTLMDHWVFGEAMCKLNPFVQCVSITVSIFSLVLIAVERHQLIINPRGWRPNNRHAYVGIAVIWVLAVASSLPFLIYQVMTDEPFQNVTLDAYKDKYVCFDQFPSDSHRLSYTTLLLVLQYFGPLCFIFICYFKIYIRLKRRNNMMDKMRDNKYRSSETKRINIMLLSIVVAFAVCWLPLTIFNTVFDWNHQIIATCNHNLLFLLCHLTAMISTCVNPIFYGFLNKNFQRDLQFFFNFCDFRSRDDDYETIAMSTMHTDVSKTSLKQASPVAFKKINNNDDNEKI
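Material: HEK293 Y1/CNG channel cell line; also added: NPY (25 nM), isoproterenol (1 µM), Ro 20-1724 (25 µM); doses: one concentration, 3.6 µM, in 0.4% DMSO; schedule: compound incubation 1 h at room temperature, readout 45 min post-stimulation; technique: membrane potential fluorescence; measure: fluorescence ratio normalized to % inhibition between controls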
NPY Y2 blocker – antagonists of human neuropeptide Y receptor Y2 | P49146 | NPY-Y2 expressing cells, antagonist mode | inhibition, % at 2.7 µM | 140,000 tested, 0.99% active | AID 793; in the data active = inhibition above about 17%
Target sequence (P49146 whole entry, looked up): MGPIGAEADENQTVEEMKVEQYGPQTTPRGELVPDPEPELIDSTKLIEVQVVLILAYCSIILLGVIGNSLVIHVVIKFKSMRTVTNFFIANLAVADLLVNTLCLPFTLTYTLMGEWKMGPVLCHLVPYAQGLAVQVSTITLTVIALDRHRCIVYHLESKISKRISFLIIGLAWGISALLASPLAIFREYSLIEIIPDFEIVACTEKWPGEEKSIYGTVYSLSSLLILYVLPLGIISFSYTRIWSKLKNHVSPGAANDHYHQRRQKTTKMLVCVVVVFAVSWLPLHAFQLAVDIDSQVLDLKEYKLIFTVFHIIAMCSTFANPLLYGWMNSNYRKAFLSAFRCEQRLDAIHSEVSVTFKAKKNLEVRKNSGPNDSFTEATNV
Furin inh – human furin inhibition | P09958 | purified furin, fluorogenic substrate cleavage | 220,000 tested, 0.061% active | inhibition, % at 20 µM or 30 µM; in the data active = inhibition above about 25%
NPY1 pot ag – human NPY-Y1 potentiation or agonism, primary screen; NPY-Y1 expressing cells, potentiator/agonist activation; P25929; activation, % at 3.6 µM; 220,000 tested, 0.37% active; AID 1304; in the data active = activation above about 33%, passing the limit was not always enough;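 note: cells stimulated with NPY at EC10 then isoproterenol at EC100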
NPY-Y2 PAM-ag – potentiates or activates human NPY-Y2 receptor; 220,000 tested, 0.45% active; P49146; cells expressing NPY-Y2, potentiator/agonist read-out; activation, % at 3.6 µM; in the data active = activation above about 27%;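 note: cells stimulated with NPY near EC25 plus isoproterenol at EC100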
NPY-Y2 pot conf – human NPY-Y2 potentiation or agonism, confirmation. shares compounds with NPY-Y2 PAM-ag. cell-based NPY-Y2 potentiator/agonist assay. activation, % at 3.6 µM. 450 tested, 20% active; in the data active = activation above about 33%
NPY-Y1 potentiator – counter-screen for NPY-Y2 potentiators or agonists: NPY-Y1 potentiators or agonists; shares compounds with NPY-Y2 PAM-ag; Y1 HEK293-CNG cells, membrane potential fluorescence; activation, % at 3.6 µM; 450 tested, 20% active; AID 1651; in the data active = activation above about 45%;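 note: cells stimulated with submaximal NPY then isoproterenol with phosphodiesterase inhibitor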
NPY-Y1 ag 2 – activates human NPY-Y1, counter-screen for NPY-Y2 potentiators; shares compounds with NPY-Y2 PAM-ag; HEK293 Y1-CNGC, membrane potential fluorescence, agonism; activation, % at 3.6 µM; 450 tested, 37% active;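 active = activation above the mean of DMSO-only control wells plus 3 SD, cut at about 18% in these data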;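 note: cells stimulated with 1 µM isoproterenol plus the PDE inhibitor Ro 20-1724; Y1 agonists lower the membrane potential dye signal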
CNGC inhibitor – blocks CNG channel activity, counter-screen for NPY-Y2 potentiators; 450 tested, 32% active; HEK293-CNG parental, isoproterenol cAMP, membrane potential fluorescence; inhibition, % at 3.6 µM; shares compounds with NPY-Y2 PAM-ag;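 active = inhibition above the control-well mean plus 3 SD of those wells, cut at about 22% in these data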
Y2 agonist ctr – counter-screen for NPY-Y2 potentiators: agonists of human NPY-Y2 | shares compounds with NPY-Y2 PAM-ag | HEK293 Y2/CNGC cells, membrane potential fluorescence, agonist mode | activation, % at 3.6 µM | 450 tested, 56% active;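 active = activation above the mean of solvent-only control wells plus 3 SD, cut at about 10% in these data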;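 note: cells stimulated by isoproterenol with no NPY added so direct agonism is tested; agonism lowers probe fluorescence through less cAMP and CNG channel opening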
KCC2 secondary – KCC2 (human) modulation, secondary assay | shares compounds with KCC2 mod | HEK293-KCC2, thallium flux, FluoZin2 fluorescence; hits give high values | normalised thallium flux (F/F0 slope) at 10 µM | 3,700 tested, 15% active;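 active = thallium flux slope above the same plate's solvent-only control mean plus 3 SD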
KCC2 bumet counter – thallium flux persisting under bumetanide in KCC2 cells, counter-screen secondary assay; shares compounds with KCC2 mod; HEK293-KCC2 + bumetanide/ouabain, thallium flux FluoZin2; hits give high values; normalized thallium flux at 10 µM; 3,700 tested, 49% active;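 active = thallium entry rate above the same plate's blocked-transporter control wells by more than 3 SD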;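 note: raw slope of fluorescence over initial fluorescence between 10 and 20 s after thallium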
KCC2 secondary2 – confirmation of human KCC2 transport modulators; HEK293-KCC2, thallium flux FluoZin2 fluorescence; actives lie on both sides; F/F0 rise rate, 10–20 s post-thallium; AID 1715; 3,700 tested, 23% active; shares compounds with KCC2 mod; normalized thallium flux at 10 µM;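 active = thallium flux slope more than 3 SD above or below the plate's solvent-only control mean, mostly below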
HEK293 Tl flux – acts in parental HEK cells, KCC2 counter-screen. shares compounds with KCC2 mod. AID 1716. 3,700 tested, 46% active. thallium flux rate (normalised fluorescence) at 10 µM. HEK293 parental cells, thallium flux FluoZin2, ouabain; baseline-ratio fluorescence slope, 10–20 s after thallium;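 active = thallium flux rate significantly above the same plate's solvent-only control wells, beyond their mean plus 3 SD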
KCC2 ouabain – modulates human KCC2 on retest with ouabain. 3,700 tested, 48% active. AID 1717. HEK293-KCC2, thallium flux FluoZin2 fluorescence; bidirectional: low = inhibitor, high = activator. raw Tl+ flux slope (below DMSO = inhibition, above = activation) at 10 µM. shares compounds with KCC2 mod;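 active = thallium flux slope beyond 3 SD from same-plate DMSO control mean in most replicates, usually higher, sometimes lower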;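 note: slope of initial-normalized fluorescence between seconds 10 and 20 after thallium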
HEK293 Tl flux2 – counter-screen for KCC2 modulators: effect in parental HEK293 cells; 3,700 tested, 33% active; thallium flux FluoZin-2 fluorescence slope; AID 1718; shares compounds with KCC2 mod; thallium flux slope at 10 µM;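 active = thallium flux slope above the same plate's solvent-control mean plus 3 SD in both duplicate wells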;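 note: run without ouabain in cells lacking the KCC2 cotransporter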
Of the large screens only hits and unclear results are named; the others gave an inactive call (follow-up assays come after a bar, where shown).

COc1cc(OC)c(C2=NOC(C(=O)NCc3cccs3)C2)cc1Cl (stereo unspecified)	none (no result: NPY Y2 blocker)
N#Cc1c(Oc2ccc3ccccc3c2)sc(C(=O)c2ccccc2)c1N	none
COC(=O)c1ccc(OC(=O)CCc2cc(OC)c(OC)c(OC)c2)cc1	none (no result: NPY Y2 blocker)
Fc1cccc(Cl)c1/C=N/n1c(-c2cccnc2)n[nH]c1=S	none (no result: NPY Y2 blocker)
Cc1cc(/C=N/NC(=O)Cn2c3ccccc3c(=O)c3ccccc32)c(C)n1-c1ccc(Cl)cc1	NPY-Y2 PAM-ag 31 | NPY-Y2 pot conf inactive | NPY-Y1 potentiator inactive | NPY-Y1 ag 2 inactive | CNGC inhibitor inactive | Y2 agonist ctr 20
O=C1OCCC1Sc1nc2ccccc2s1 (stereo unspecified)	none
N#C/C(=N\Nc1ccc(Cl)c(Cl)c1)C(=O)C1CC1	KCC2 mod -6, NPY-Y2 PAM-ag 63 (no result: NPY-Y1 antag, NPY Y2 blocker) | NPY-Y2 pot conf inactive | NPY-Y1 potentiator inactive | NPY-Y1 ag 2 inactive | CNGC inhibitor inactive | Y2 agonist ctr inactive | KCC2 secondary inactive | KCC2 bumet counter inactive | KCC2 secondary2 0.023 | HEK293 Tl flux 0.004 | KCC2 ouabain 0.012 | HEK293 Tl flux2 0.0074
O=C1COc2ccc(C(=O)COC(=O)c3cc(S(=O)(=O)NCc4ccccc4)ccc3O)cc2N1	NPY-Y2 PAM-ag 98 (no result: NPY-Y1 antag, NPY Y2 blocker) | NPY-Y2 pot conf inactive | NPY-Y1 potentiator inactive | NPY-Y1 ag 2 inactive | CNGC inhibitor inactive | Y2 agonist ctr inactive
Cc1cc(C)c2c(CC(=O)NN(C)C)coc2c1	none (no result: NPY Y2 blocker)
CN(CC(=O)Nc1cccc2ccccc12)C(=O)/C=C/c1cccs1	none
Cc1ccc(C)c2nc3sc(C(=O)O)cc3cc12	none (no result: NPY Y2 blocker)
O=C(c1ccco1)N1CCN(C(=O)c2sccc2-c2ccccc2)CC1	NPY-Y2 PAM-ag 27 | NPY-Y2 pot conf inactive | NPY-Y1 potentiator inactive | NPY-Y1 ag 2 inactive | CNGC inhibitor inactive | Y2 agonist ctr inactive
O=C(Cc1cccc(C(F)(F)F)c1)Nc1ccccc1	none (no result: NPY Y2 blocker)
CCOC(=O)c1c(C)sc2c1N(C(=O)CCl)c1cc(Cl)ccc1S2	NPY-Y2 PAM-ag 38 | NPY-Y2 pot conf inactive | NPY-Y1 potentiator inactive | NPY-Y1 ag 2 34 | CNGC inhibitor inactive | Y2 agonist ctr inactive
Cc1ccc(C(C)C)c(OCC(=O)Nc2ccccc2N2CCN(C)CC2)c1	none
Cc1ccccc1Nc1c(-c2ccncc2)nc2ccc(Br)cn12	NPY-Y2 PAM-ag 47 | NPY-Y2 pot conf 71 | NPY-Y1 potentiator 76 | NPY-Y1 ag 2 58 | CNGC inhibitor 53 | Y2 agonist ctr 70
O=C(NC(=S)Nc1ccc(N2CCOCC2)cc1)c1ccccc1	none (no result: KCC2 mod, NPY Y2 blocker)
Cc1cc(-c2ccc(NC(=O)[C@@H]3CCCC[C@@H]3C(=O)O)c(C)c2)ccc1NC(=O)[C@@H]1CCCC[C@@H]1C(=O)O	none (no result: NPY Y2 blocker)
CCCCNC(=O)C(=O)NC(C)CCc1ccccc1 (stereo unspecified)	none
COc1cc2[nH]c(=S)n(C3CC3)c(=O)c2cc1OC	none (no result: NPY Y2 blocker)
COc1ccc(N/N=C(/C#N)S(=O)(=O)C(C)(C)C)cc1	none (no result: NPY Y2 blocker)
C#CC[N+]1(CC#Cc2ccccc2)CCCC1	none (no result: KCC2 mod)
COCCCNCCCOc1ccc(C)cc1Br	none
Oc1ccccc1N=Nc1nc(-c2ccccc2)c(-c2ccccc2)[nH]1	NPY-Y2 PAM-ag 45 | NPY-Y2 pot conf 57 | NPY-Y1 potentiator 69 | NPY-Y1 ag 2 64 | CNGC inhibitor 61 | Y2 agonist ctr 63
COc1ccc2nc(NC(=O)CSc3nccc(C)n3)sc2c1	NPY-Y2 PAM-ag 35 | NPY-Y2 pot conf inactive | NPY-Y1 potentiator 46 | NPY-Y1 ag 2 53 | CNGC inhibitor 40 | Y2 agonist ctr 51
CC(/C=C/c1ccc2c(c1)OCO2)=N\NC(=O)C(O)c1ccccc1 (stereo unspecified)	none (no result: NPY-Y1 antag, NPY Y2 blocker)
Nc1c(-c2ccccc2)c(CSc2nc3ccccc3[nH]2)nn1-c1cccc(Cl)c1	NPY-Y2 PAM-ag 32 | NPY-Y2 pot conf 39 | NPY-Y1 potentiator inactive | NPY-Y1 ag 2 36 | CNGC inhibitor 28 | Y2 agonist ctr 57
Cc1ccc(NC(=O)Nc2cccc([N+](=O)[O-])c2)cc1F	NPY-Y2 PAM-ag 32 | NPY-Y2 pot conf inactive | NPY-Y1 potentiator inactive | NPY-Y1 ag 2 inactive | CNGC inhibitor inactive | Y2 agonist ctr 17
CCCOc1ccc(/C=N/Nc2ccc(C(=O)O)cc2)c(OCCC)c1	NPY-Y2 PAM-ag 30 (no result: NPY Y2 blocker) | NPY-Y2 pot conf inactive | NPY-Y1 potentiator inactive | NPY-Y1 ag 2 inactive | CNGC inhibitor inactive | Y2 agonist ctr 21
Nc1c(-c2ccccc2)c(CSc2nc3ccccc3[nH]2)nn1-c1ccc(Cl)cc1	NPY-Y2 PAM-ag 29 | NPY-Y2 pot conf inactive | NPY-Y1 potentiator inactive | NPY-Y1 ag 2 inactive | CNGC inhibitor inactive | Y2 agonist ctr 33
